Experimental data as given in ChEMBL document CHEMBL1152541, “Staurosporine tethered peptide ligands that target cAMP-dependent protein kinase (PKA): optimization and selectivity profiling” (Bioorg Med Chem, 2009).
Values belong to the compound of their own block, whether it stands above or below them. *1 amine or outer side, *2 acyl side, *3 side chain or, on linkers, in order; H or OH if unused. Where a SMILES comes first, the peptide text is derived from it. Bridges are numbered along the chain shown (N, C = ends). [ ]: non-standard residue; d: D form. The star is where a group is joined. Staurosporine = CO[C@@H]1[C@H](N(C)*)C[C@H]2O[C@]1(C)n1c3ccccc3c3c4c(c5c6ccccc6n2c5c31)C(=O)NC4; Suc = O=C(CCC(=O)[*:2])[*:1]; Dap = NC[C@H](N)C(=O)O; βAla = NCCC(=O)O

Key:
[1] = biological target: T1, 3-phosphoinositide-dependent protein kinase 1 (Homo sapiens) (UniProt O15530); assay: Binding affinity to human PDPK1 at 500 nM by cell-based competition binding assay relative to control in presence of DTT
T1 sequence (whole entry): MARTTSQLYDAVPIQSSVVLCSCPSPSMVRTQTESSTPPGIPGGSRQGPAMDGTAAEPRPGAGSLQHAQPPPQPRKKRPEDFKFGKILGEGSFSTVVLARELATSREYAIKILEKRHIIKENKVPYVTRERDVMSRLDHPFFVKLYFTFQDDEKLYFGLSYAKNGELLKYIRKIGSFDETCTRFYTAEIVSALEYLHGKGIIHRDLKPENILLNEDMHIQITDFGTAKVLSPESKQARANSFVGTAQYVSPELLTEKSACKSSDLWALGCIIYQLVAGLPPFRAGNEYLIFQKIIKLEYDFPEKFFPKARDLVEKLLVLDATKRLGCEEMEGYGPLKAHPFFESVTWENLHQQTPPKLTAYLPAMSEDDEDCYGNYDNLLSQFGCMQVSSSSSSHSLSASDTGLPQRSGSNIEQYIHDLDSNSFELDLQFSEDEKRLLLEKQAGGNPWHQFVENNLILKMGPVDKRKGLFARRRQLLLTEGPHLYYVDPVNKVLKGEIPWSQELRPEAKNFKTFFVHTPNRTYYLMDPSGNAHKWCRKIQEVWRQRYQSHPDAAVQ

[2] = biological target: Cyclin-dependent kinase 9 (Homo sapiens) (UniProt P50750); assay: Binding affinity to human CDK9 at 500 nM by cell-based competition binding assay relative to control in presence of DTT
Sequence of Cyclin-dependent kinase 9 (Homo sapiens) (P50750 whole entry): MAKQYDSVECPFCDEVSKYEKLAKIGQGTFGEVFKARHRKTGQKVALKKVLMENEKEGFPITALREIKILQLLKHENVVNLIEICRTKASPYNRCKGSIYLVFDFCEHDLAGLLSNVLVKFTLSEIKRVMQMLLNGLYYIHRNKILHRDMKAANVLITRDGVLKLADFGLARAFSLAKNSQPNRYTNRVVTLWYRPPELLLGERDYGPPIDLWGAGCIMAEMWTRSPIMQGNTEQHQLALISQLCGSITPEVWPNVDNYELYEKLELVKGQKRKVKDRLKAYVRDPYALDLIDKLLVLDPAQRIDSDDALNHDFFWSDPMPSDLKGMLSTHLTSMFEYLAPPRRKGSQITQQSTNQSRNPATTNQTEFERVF
In short: (§1)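 Commercial (Ambit) competitive kinase-binding panel of 90 kinases measured the binding profile. Run under reducing conditions of 7.5 mM DTT. Binding is expressed relative to control.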

[3] = biological target: T2, Tyrosine-protein kinase ZAP-70 (Homo sapiens) (UniProt P43403); assay: Binding affinity to human ZAP70 at 500 nM by cell-based competition binding assay relative to control in presence of DTT
T2 sequence (whole entry): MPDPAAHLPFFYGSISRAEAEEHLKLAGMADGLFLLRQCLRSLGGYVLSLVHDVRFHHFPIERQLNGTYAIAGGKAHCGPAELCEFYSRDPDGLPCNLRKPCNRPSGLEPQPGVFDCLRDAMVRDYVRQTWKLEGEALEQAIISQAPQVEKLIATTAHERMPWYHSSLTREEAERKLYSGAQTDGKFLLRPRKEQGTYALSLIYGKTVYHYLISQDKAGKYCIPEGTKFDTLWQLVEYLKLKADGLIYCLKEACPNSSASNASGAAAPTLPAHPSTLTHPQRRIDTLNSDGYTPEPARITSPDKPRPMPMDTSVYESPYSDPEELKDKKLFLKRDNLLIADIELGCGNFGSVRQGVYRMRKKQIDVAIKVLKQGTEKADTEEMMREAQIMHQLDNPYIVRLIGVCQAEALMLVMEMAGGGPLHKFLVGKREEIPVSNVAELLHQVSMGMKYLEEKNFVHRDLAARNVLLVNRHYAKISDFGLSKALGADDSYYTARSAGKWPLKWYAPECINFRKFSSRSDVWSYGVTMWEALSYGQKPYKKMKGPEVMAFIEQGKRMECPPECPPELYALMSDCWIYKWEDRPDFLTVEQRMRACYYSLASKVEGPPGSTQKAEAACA

[4] = biological target: Focal adhesion kinase 1 (Homo sapiens) (UniProt Q05397); assay: Binding affinity to human PTK2 at 200 nM by cell-based competition binding assay relative to control in presence of DTT
Sequence of Focal adhesion kinase 1 (Homo sapiens) (Q05397 2-1052 limits assumed): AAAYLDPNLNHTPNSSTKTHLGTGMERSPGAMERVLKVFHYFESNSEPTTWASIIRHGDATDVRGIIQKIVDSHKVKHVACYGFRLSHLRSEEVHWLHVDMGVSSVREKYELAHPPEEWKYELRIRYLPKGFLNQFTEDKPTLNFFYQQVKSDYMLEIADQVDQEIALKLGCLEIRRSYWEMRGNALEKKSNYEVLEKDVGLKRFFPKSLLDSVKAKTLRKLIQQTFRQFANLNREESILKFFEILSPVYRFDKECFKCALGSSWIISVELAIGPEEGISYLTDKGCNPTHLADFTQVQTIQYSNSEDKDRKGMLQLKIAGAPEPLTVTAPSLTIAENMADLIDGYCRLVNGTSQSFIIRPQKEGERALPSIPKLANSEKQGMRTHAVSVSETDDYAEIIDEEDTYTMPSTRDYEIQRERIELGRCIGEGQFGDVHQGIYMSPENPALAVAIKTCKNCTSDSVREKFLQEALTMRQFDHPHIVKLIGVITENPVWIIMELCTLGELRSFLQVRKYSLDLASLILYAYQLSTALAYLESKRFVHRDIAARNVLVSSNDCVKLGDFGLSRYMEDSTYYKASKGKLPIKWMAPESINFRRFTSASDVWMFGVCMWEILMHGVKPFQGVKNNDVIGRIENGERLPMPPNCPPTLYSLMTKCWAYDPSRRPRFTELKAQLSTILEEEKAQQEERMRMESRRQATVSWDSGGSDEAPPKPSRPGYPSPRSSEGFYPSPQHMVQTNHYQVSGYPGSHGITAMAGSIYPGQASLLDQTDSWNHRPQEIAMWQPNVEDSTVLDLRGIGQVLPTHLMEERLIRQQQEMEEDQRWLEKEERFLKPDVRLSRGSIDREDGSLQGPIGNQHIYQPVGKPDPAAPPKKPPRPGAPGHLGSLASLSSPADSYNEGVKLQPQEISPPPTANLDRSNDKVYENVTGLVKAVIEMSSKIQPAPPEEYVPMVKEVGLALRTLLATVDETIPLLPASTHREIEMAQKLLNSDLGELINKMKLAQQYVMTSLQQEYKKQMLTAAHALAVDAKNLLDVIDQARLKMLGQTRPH

[5] = biological target: MAP/microtubule affinity-regulating kinase 3 (Homo sapiens) (UniProt P27448); assay: Binding affinity to human MARK3 at 200 nM by cell-based competition binding assay relative to control in presence of DTT
Sequence of MAP/microtubule affinity-regulating kinase 3 (Homo sapiens) (P27448 whole entry, looked up): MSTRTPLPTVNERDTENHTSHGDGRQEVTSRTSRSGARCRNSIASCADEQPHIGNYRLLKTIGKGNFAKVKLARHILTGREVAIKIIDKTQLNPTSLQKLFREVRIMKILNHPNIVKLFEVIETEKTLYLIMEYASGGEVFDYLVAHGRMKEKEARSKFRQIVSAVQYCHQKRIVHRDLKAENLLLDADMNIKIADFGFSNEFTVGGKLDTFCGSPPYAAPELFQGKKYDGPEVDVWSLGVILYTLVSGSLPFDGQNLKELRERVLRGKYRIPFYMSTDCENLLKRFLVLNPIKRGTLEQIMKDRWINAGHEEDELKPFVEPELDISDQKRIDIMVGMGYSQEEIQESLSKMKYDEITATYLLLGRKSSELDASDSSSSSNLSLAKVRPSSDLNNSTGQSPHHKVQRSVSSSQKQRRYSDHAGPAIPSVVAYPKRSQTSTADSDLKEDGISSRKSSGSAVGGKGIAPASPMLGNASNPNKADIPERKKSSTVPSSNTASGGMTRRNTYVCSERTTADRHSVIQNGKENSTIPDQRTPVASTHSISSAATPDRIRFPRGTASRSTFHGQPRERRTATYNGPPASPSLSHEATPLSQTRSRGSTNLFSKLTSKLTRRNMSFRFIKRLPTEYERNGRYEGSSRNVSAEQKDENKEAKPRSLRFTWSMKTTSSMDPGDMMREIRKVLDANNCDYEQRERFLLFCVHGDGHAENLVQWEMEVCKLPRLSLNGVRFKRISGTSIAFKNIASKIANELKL
In short: (§2)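 Competition binding screen (Ambit) across a panel of 90 kinases, scoring test ligand displacement of each kinase's binding relative to control. The screen ran under reducing conditions with 7.5 mM DTT.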

[6] = biological target: Cyclin-dependent kinase 19 (Homo sapiens) (UniProt Q9BWU1); assay: Binding affinity to human CDK11 at 200 nM by cell-based competition binding assay relative to control in presence of DTT
Sequence of Cyclin-dependent kinase 19 (Homo sapiens) (Q9BWU1 whole entry): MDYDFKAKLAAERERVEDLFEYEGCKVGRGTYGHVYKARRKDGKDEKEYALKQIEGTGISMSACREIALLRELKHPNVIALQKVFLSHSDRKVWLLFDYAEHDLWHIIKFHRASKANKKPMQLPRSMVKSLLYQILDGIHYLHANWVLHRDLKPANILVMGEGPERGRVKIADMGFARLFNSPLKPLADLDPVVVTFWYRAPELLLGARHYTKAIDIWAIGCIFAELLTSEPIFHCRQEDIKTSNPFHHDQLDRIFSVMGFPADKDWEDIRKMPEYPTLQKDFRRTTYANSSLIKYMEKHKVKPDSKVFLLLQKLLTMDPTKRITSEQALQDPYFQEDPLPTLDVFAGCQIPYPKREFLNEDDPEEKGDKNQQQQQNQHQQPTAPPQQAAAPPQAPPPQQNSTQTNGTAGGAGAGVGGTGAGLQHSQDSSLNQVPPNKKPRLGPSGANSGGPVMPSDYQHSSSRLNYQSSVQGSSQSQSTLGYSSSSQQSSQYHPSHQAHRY
In short: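 Kinase binding profiling ran on a commercial (Ambit) competitive binding screen against a panel of 90 kinases. The screen used reducing conditions with 7.5 mM DTT. To withstand the DTT, the bivalent ligand was tested as its amide isostere, with the disulfide replaced. A staurosporine derivative carrying a 3 β-alanine linker was run as the reference compound.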

[7] = biological target: MAP kinase-activated protein kinase 2 (Homo sapiens) (UniProt P49137); assay: Binding affinity to human MAPKAPK2 at 200 nM by cell-based competition binding assay relative to control in presence of DTT; in short: as §2
Sequence of MAP kinase-activated protein kinase 2 (Homo sapiens) (P49137 whole entry, looked up): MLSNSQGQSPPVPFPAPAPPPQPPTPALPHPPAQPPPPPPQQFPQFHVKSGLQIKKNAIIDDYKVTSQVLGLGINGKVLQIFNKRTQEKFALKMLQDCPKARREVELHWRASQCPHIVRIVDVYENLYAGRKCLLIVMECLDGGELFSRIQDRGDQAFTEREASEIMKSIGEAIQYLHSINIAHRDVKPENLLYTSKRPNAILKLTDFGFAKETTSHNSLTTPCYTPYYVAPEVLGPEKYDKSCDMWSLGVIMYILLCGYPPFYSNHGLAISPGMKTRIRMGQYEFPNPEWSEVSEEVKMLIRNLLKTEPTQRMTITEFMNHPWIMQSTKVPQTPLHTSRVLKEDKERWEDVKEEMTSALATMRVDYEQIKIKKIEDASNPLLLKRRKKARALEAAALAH

[8] = biological target: Serine/threonine-protein kinase pim-3 (Homo sapiens) (UniProt Q86V86); assay: Binding affinity to human PIM3 at 50 nM by cell-based competition binding assay relative to control in presence of DTT
[9] = biological target: Platelet-derived growth factor receptor alpha (Homo sapiens) (UniProt P16234); assay: Binding affinity to human PDGFRalpha at 50 nM by cell-based competition binding assay relative to control in presence of DTT
Sequence of Platelet-derived growth factor receptor alpha (Homo sapiens) (P16234 whole entry, canonical isoform): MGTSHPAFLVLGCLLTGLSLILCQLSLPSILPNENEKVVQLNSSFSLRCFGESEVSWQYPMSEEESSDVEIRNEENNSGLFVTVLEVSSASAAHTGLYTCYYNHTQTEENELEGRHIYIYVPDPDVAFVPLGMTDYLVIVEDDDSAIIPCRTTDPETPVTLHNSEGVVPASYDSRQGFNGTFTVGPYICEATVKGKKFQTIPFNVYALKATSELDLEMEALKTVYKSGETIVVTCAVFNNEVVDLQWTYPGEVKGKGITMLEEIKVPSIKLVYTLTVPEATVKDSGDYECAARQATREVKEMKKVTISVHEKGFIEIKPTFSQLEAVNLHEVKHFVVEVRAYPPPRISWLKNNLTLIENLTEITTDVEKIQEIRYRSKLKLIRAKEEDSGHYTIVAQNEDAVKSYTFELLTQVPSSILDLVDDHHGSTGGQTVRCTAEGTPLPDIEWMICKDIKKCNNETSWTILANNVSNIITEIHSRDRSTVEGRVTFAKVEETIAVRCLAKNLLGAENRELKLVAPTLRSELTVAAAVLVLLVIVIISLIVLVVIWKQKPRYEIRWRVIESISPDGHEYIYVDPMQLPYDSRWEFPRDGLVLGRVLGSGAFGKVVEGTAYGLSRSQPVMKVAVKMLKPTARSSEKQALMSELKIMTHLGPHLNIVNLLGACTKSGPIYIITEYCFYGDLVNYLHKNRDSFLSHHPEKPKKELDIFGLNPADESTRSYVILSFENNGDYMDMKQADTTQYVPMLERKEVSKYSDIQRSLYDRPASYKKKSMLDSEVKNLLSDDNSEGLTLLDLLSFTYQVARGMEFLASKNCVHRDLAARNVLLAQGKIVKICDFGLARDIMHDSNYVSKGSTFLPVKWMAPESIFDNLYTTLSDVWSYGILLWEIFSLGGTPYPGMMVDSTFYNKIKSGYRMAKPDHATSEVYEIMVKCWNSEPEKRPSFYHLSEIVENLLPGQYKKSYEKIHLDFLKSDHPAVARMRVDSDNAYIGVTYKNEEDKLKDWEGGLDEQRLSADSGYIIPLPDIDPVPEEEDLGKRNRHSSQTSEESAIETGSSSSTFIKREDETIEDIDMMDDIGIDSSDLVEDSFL

[10] = biological target: Casein kinase I isoform gamma-2 (Homo sapiens) (UniProt P78368); assay: Binding affinity to human CSNK1G2 at 50 nM by cell-based competition binding assay relative to control in presence of DTT; in short: as §1
Sequence of Casein kinase I isoform gamma-2 (Homo sapiens) (P78368 whole entry, looked up, canonical isoform): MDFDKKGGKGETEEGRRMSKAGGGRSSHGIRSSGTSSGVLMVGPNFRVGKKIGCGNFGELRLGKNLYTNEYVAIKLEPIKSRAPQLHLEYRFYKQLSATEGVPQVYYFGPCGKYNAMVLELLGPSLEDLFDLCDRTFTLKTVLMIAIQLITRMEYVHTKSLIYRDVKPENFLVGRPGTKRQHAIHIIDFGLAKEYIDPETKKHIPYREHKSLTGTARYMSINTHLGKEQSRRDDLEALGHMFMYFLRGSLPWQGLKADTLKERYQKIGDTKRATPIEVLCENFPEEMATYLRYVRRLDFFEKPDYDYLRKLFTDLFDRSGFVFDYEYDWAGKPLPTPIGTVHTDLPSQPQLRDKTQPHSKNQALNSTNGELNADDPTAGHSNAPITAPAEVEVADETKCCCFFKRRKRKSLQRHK

- Activity [1]: 18%
- Activity [2]: 92%
- Activity [3]: 2.2%
SMILES: CO[C@@H]1[C@H](N(C)C(=O)CCC(=O)NCCC(=O)NCCC(=O)NCCC(N)=O)C[C@H]2O[C@]1(C)n1c3ccccc3c3c4c(c5c6ccccc6n2c5c31)C(=O)NC4

- Activity [4]: 91%
- Activity [5]: 18%
- Activity [6]: 87%
- Activity [7]: 100%
SMILES: CO[C@@H]1[C@H](N(C)C(=O)CCC(=O)NCCC(=O)NCCC(=O)NCCC(=O)NCCC(=O)NCCC(=O)NCCC(=O)NCCC(=O)N[C@H]2CSSC[C@@H](C(=O)NCC(N)=O)NC(=O)CNC(=O)[C@H](Cc3ccccc3)NC(=O)[C@H](C(C)C)NC(=O)[C@H](CCCNC(=N)N)NC(=O)[C@H](Cc3ccccc3)NC(=O)[C@H](C(C)C)NC2=O)C[C@H]2O[C@]1(C)n1c3ccccc3c3c4c(c5c6ccccc6n2c5c31)C(=O)NC4 ({Staurosporine-Suc-βAla-βAla-βAla-βAla-βAla-βAla-βAla}-CVFRVFGCG-NH2; disulfide 1-8)

- Activity [8]: 66%
- Activity [9]: 100%
- Activity [10]: 100%
SMILES: CO[C@@H]1[C@H](N(C)C(=O)CCC(=O)NCCC(=O)NCCC(=O)NCCC(=O)NCCC(=O)NCCC(=O)NCCC(=O)NCCC(=O)N[C@H]2CNC(=O)C[C@@H](C(N)=O)NC(=O)CNC(=O)[C@H](Cc3ccccc3)NC(=O)[C@H](C(C)C)NC(=O)[C@H](CCCNC(=N)N)NC(=O)[C@H](Cc3ccccc3)NC(=O)[C@H](C(C)C)NC2=O)C[C@H]2O[C@]1(C)n1c3ccccc3c3c4c(c5c6ccccc6n2c5c31)C(=O)NC4 ({Staurosporine-Suc-βAla-βAla-βAla-βAla-βAla-βAla-βAla}-[Dap]VFRVFGD-NH2; lactam 1-8)
